Experimental data reported in ChEMBL document CHEMBL2040809, “Synthesis and biological activity evaluation of cytidine-5'-deoxy-5-fluoro-N-[(alkoxy/aryloxy)] carbonyl-cyclic 2',3'-carbonates” (Eur J Med Chem, 2012).
Values after ≈ are worked out from the molar mass of the structure shown.

Tests used:
Salmonella typhimurium [1] = test: Mutagenic activity in Salmonella typhimurium TA100 at 0.312 to 5 mg/plate measured after incubation of upside down for 48 hrs in absence of liver S9 mixture; assay type: toxicity, organism-based; conditions: salmonella enterica subsp. enterica serovar typhimurium
Summary of the method: (§1)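 Plate incorporation trial (Trial I) with histidine-dependent auxotrophs. Revertant colonies are counted against the concurrent vehicle control. Each dose and each control, including negative, vehicle and positive reference mutagens, run in triplicate plates.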

Salmonella typhimurium [2] = test: Mutagenic activity in Salmonella typhimurium TA1535 at 0.312 to 5 mg/plate preincubated for 20 mins before addition in absence of liver S9 mixture; assay type: toxicity, organism-based; conditions: salmonella enterica subsp. enterica serovar typhimurium
Summary of the method: (§2)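 Pre-incubation trial (Trial II) with histidine-dependent auxotrophs. Test solution is pre-incubated with bacterial suspension and S9 mix (10% v/v) or substitution buffer before plating on selective agar. Revertant colonies are counted against the concurrent vehicle control. Triplicate plates per dose and per control (negative, vehicle, positive reference mutagens).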

Salmonella typhimurium [3] = test: Mutagenic activity in Salmonella typhimurium TA102 at 0.312 to 5 mg/plate preincubated for 20 mins before addition in absence of liver S9 mixture; assay type: toxicity, organism-based; conditions: salmonella enterica subsp. enterica serovar typhimurium; summary of the method: as §2
Salmonella typhimurium [4] = test: Mutagenic activity in Salmonella typhimurium TA1537 at 0.312 to 5 mg/plate preincubated for 20 mins before addition in absence of liver S9 mixture; assay type: toxicity, organism-based; conditions: salmonella enterica subsp. enterica serovar typhimurium; summary of the method: as §2
MCF7 = test: Cytotoxicity against human MCF7 cells after 3 days MTT assay; assay type: functional, cell-based; conditions: MCF7, 72 h
Summary of the method: (§3)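 Cells held as monolayers in DMEM with 10% supplement. Seeded in 96-well plates on day 0 at densities set by doubling time: 1 × 10⁴/mL for HeLa and NCI-69, 2 × 10⁴/mL for MCF-7, 3 × 10⁴/mL for PZ-HPV-7. Five dilutions (10⁻⁸–5 × 10⁻⁶ mol/l), freshly prepared, added for 72 h. Growth read by MTT (succinate dehydrogenase activity); IC50 derived.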

Salmonella typhimurium [5] = test: Mutagenic activity in Salmonella typhimurium TA102 at 0.312 to 5 mg/plate measured after incubation of upside down for 48 hrs in presence of liver S9 mixture; assay type: toxicity, organism-based; conditions: salmonella enterica subsp. enterica serovar typhimurium, s9, 48 h; summary of the method: as §1
HeLa = test: Cytotoxicity against human HeLa cells after 3 days MTT assay; assay type: functional, cell-based; conditions: 72 h; summary of the method: as §3
Salmonella typhimurium [6] = test: Mutagenic activity in Salmonella typhimurium TA1537 at 0.312 to 5 mg/plate measured after incubation of upside down for 48 hrs in absence of liver S9 mixture; assay type: toxicity, organism-based; conditions: salmonella enterica subsp. enterica serovar typhimurium; summary of the method: as §1
Salmonella typhimurium [7] = test: Mutagenic activity in Salmonella typhimurium TA1535 at 0.312 to 5 mg/plate measured after incubation of upside down for 48 hrs in presence of liver S9 mixture; assay type: toxicity, organism-based; conditions: salmonella enterica subsp. enterica serovar typhimurium, s9, 48 h; summary of the method: as §1
Salmonella typhimurium [8] = test: Mutagenic activity in Salmonella typhimurium TA1535 at 0.312 to 5 mg/plate preincubated for 20 mins before addition in presence of liver S9 mixture; assay type: toxicity, organism-based; conditions: salmonella enterica subsp. enterica serovar typhimurium; summary of the method: as §2
[9] = Cytotoxicity against human PZ-HPV-7 cells after 3 days MTT assay; assay type: functional, cell-based; conditions: 72 h; summary of the method: as §3
Salmonella typhimurium [10] = test: Mutagenic activity in Salmonella typhimurium TA98 at 0.312 to 5 mg/plate preincubated for 20 mins before addition in presence of liver S9 mixture; assay type: toxicity, organism-based; conditions: salmonella enterica subsp. enterica serovar typhimurium; summary of the method: as §2
Salmonella typhimurium [11] = test: Mutagenic activity in Salmonella typhimurium TA1537 at 0.312 to 5 mg/plate measured after incubation of upside down for 48 hrs in presence of liver S9 mixture; assay type: toxicity, organism-based; conditions: salmonella enterica subsp. enterica serovar typhimurium, s9, 48 h; summary of the method: as §1
Salmonella typhimurium [12] = test: Mutagenic activity in Salmonella typhimurium TA102 at 0.312 to 5 mg/plate preincubated for 20 mins before addition in presence of liver S9 mixture; assay type: toxicity, organism-based; conditions: salmonella enterica subsp. enterica serovar typhimurium; summary of the method: as §2
Salmonella typhimurium [13] = test: Mutagenic activity in Salmonella typhimurium TA1537 at 0.312 to 5 mg/plate preincubated for 20 mins before addition in presence of liver S9 mixture; assay type: toxicity, organism-based; conditions: salmonella enterica subsp. enterica serovar typhimurium; summary of the method: as §2
Salmonella typhimurium [14] = test: Mutagenic activity in Salmonella typhimurium TA102 at 0.312 to 5 mg/plate measured after incubation of upside down for 48 hrs in absence of liver S9 mixture; assay type: toxicity, organism-based; conditions: salmonella enterica subsp. enterica serovar typhimurium; summary of the method: as §1
Salmonella typhimurium [15] = test: Mutagenic activity in Salmonella typhimurium TA1535 at 0.312 to 5 mg/plate measured after incubation of upside down for 48 hrs in absence of liver S9 mixture; assay type: toxicity, organism-based; conditions: salmonella enterica subsp. enterica serovar typhimurium; summary of the method: as §1
Salmonella typhimurium [16] = test: Mutagenic activity in Salmonella typhimurium TA100 at 0.312 to 5 mg/plate preincubated for 20 mins before addition in presence of liver S9 mixture; assay type: toxicity, organism-based; conditions: salmonella enterica subsp. enterica serovar typhimurium; summary of the method: as §2
Salmonella typhimurium [17] = test: Mutagenic activity in Salmonella typhimurium TA100 at 0.312 to 5 mg/plate measured after incubation of upside down for 48 hrs in presence of liver S9 mixture; assay type: toxicity, organism-based; conditions: salmonella enterica subsp. enterica serovar typhimurium, s9, 48 h; summary of the method: as §1
NCI-H69 = test: Cytotoxicity against human NCI-H69 cells after 3 days MTT assay; assay type: functional, cell-based; conditions: NCI-H69, 72 h; summary of the method: as §3
Salmonella typhimurium [18] = test: Mutagenic activity in Salmonella typhimurium TA100 at 0.312 to 5 mg/plate preincubated for 20 mins before addition in absence of liver S9 mixture; assay type: toxicity, organism-based; conditions: salmonella enterica subsp. enterica serovar typhimurium; summary of the method: as §2
Salmonella typhimurium [19] = test: Mutagenic activity in Salmonella typhimurium TA98 at 0.312 to 5 mg/plate measured after incubation of upside down for 48 hrs in absence of liver S9 mixture; assay type: toxicity, organism-based; conditions: salmonella enterica subsp. enterica serovar typhimurium; summary of the method: as §1
Salmonella typhimurium [20] = test: Mutagenic activity in Salmonella typhimurium TA98 at 0.312 to 5 mg/plate preincubated for 20 mins before addition in absence of liver S9 mixture; assay type: toxicity, organism-based; conditions: salmonella enterica subsp. enterica serovar typhimurium; summary of the method: as §2
Salmonella typhimurium [21] = test: Mutagenic activity in Salmonella typhimurium TA98 at 0.312 to 5 mg/plate measured after incubation of upside down for 48 hrs in presence of liver S9 mixture; assay type: toxicity, organism-based; conditions: salmonella enterica subsp. enterica serovar typhimurium, s9, 48 h; summary of the method: as §1

In the case of `CCC(C)COC(=O)Nc1nc(=O)n([C@@H]2O[C@H](C)[C@@H](O)[C@H]2O)cc1F` (stereo partly specified), the Activity (Salmonella typhimurium [1]) is reported as “Non-toxic”, the Activity (Salmonella typhimurium [2]) is reported as “Non-toxic” and the Activity (Salmonella typhimurium [3]) is reported as “Non-toxic”. For the same compound, the Activity (Salmonella typhimurium [4]) was “Non-toxic”, the IC50 (MCF7) was 120 µg/mL (≈ 334 µM) and the Activity (Salmonella typhimurium [5]) was “Non-toxic”. For the same compound, the IC50 (HeLa) was 0.09 µg/mL (≈ 0.25 µM), the Activity (Salmonella typhimurium [6]) was “Non-toxic” and the Activity (Salmonella typhimurium [7]) was “Non-toxic”. For the same compound, the Activity (Salmonella typhimurium [8]) was “Non-toxic”, the IC50 [9] was 250 µg/mL (≈ 696 µM) and the Activity (Salmonella typhimurium [10]) was “Non-toxic”. For the same compound, the Activity (Salmonella typhimurium [11]) was “Non-toxic”, the Activity (Salmonella typhimurium [12]) was “Non-toxic” and the Activity (Salmonella typhimurium [13]) was “Non-toxic”. For the same compound, the Activity (Salmonella typhimurium [14]) was “Non-toxic”, the Activity (Salmonella typhimurium [15]) was “Non-toxic” and the Activity (Salmonella typhimurium [16]) was “Non-toxic”. The Activity (Salmonella typhimurium [17]) was “Non-toxic”, the IC50 (NCI-H69) was 370 µg/mL (≈ 1030 µM) and the Activity (Salmonella typhimurium [18]) was “Non-toxic”. For the same compound, the Activity (Salmonella typhimurium [19]) was “Non-toxic”, the Activity (Salmonella typhimurium [20]) was “Non-toxic” and the Activity (Salmonella typhimurium [21]) was “Non-toxic”.
For `CC(C)CCOC(=O)Nc1nc(=O)n([C@@H]2O[C@H](C)[C@@H](O)[C@H]2O)cc1F`, the Activity (Salmonella typhimurium [1]) was “Non-toxic”, the Activity (Salmonella typhimurium [2]) was “Non-toxic” and the Activity (Salmonella typhimurium [3]) was “Non-toxic”. For the same compound, the Activity (Salmonella typhimurium [4]) was “Non-toxic”, the IC50 (MCF7) was 120 µg/mL (≈ 334 µM) and the Activity (Salmonella typhimurium [5]) was “Non-toxic”. For the same compound, the IC50 (HeLa) was 0.09 µg/mL (≈ 0.25 µM), the Activity (Salmonella typhimurium [6]) was “Non-toxic” and the Activity (Salmonella typhimurium [7]) was “Non-toxic”. The Activity (Salmonella typhimurium [8]) was “Non-toxic”, the IC50 [9] was 250 µg/mL (≈ 696 µM) and the Activity (Salmonella typhimurium [10]) was “Non-toxic”. For the same compound, the Activity (Salmonella typhimurium [11]) was “Non-toxic”, the Activity (Salmonella typhimurium [12]) was “Non-toxic” and the Activity (Salmonella typhimurium [13]) was “Non-toxic”. For the same compound, the Activity (Salmonella typhimurium [14]) was “Non-toxic”, the Activity (Salmonella typhimurium [15]) was “Non-toxic” and the Activity (Salmonella typhimurium [16]) was “Non-toxic”. The Activity (Salmonella typhimurium [17]) was “Non-toxic”, the IC50 (NCI-H69) was 370 µg/mL (≈ 1030 µM) and the Activity (Salmonella typhimurium [18]) was “Non-toxic”. The Activity (Salmonella typhimurium [19]) was “Non-toxic”, the Activity (Salmonella typhimurium [20]) was “Non-toxic” and the Activity (Salmonella typhimurium [21]) was “Non-toxic”.
With `C[C@H]1O[C@@H](n2cc(F)c(NC(=O)Oc3ccc([N+](=O)[O-])cc3)nc2=O)[C@H](O)[C@@H]1O` the Activity (Salmonella typhimurium [1]) was “Non-toxic”, the Activity (Salmonella typhimurium [2]) was “Non-toxic” and the Activity (Salmonella typhimurium [3]) was “Non-toxic”. The Activity (Salmonella typhimurium [4]) was “Non-toxic”, the IC50 (MCF7) was 180 µg/mL (≈ 439 µM) and the Activity (Salmonella typhimurium [5]) was “Non-toxic”. For the same compound, the IC50 (HeLa) was 0.01 µg/mL (≈ 0.0244 µM), the Activity (Salmonella typhimurium [6]) was “Non-toxic” and the Activity (Salmonella typhimurium [7]) was “Non-toxic”. For the same compound, the Activity (Salmonella typhimurium [8]) was “Non-toxic”, the IC50 [9] was 90 µg/mL (≈ 219 µM) and the Activity (Salmonella typhimurium [10]) was “Non-toxic”. For the same compound, the Activity (Salmonella typhimurium [11]) was “Non-toxic”, the Activity (Salmonella typhimurium [12]) was “Non-toxic” and the Activity (Salmonella typhimurium [13]) was “Non-toxic”. The Activity (Salmonella typhimurium [14]) was “Non-toxic”, the Activity (Salmonella typhimurium [15]) was “Non-toxic” and the Activity (Salmonella typhimurium [16]) was “Non-toxic”. For the same compound, the Activity (Salmonella typhimurium [17]) was “Non-toxic”, the IC50 (NCI-H69) was 100 µg/mL (≈ 244 µM) and the Activity (Salmonella typhimurium [18]) was “Non-toxic”. For the same compound, the Activity (Salmonella typhimurium [19]) was “Non-toxic”, the Activity (Salmonella typhimurium [20]) was “Non-toxic” and the Activity (Salmonella typhimurium [21]) was “Non-toxic”.
With `C[C@H]1O[C@@H](n2cc(F)c(NC(=O)Oc3ccc(Cl)cc3)nc2=O)[C@H](O)[C@@H]1O` the Activity (Salmonella typhimurium [1]) was “Non-toxic”, the Activity (Salmonella typhimurium [2]) was “Non-toxic” and the Activity (Salmonella typhimurium [3]) was “Non-toxic”. For the same compound, the Activity (Salmonella typhimurium [4]) was “Non-toxic”, the IC50 (MCF7) was 100 µg/mL (≈ 250 µM) and the Activity (Salmonella typhimurium [5]) was “Non-toxic”. For the same compound, the IC50 (HeLa) was 0.03 µg/mL (≈ 0.075 µM), the Activity (Salmonella typhimurium [6]) was “Non-toxic” and the Activity (Salmonella typhimurium [7]) was “Non-toxic”. For the same compound, the Activity (Salmonella typhimurium [8]) was “Non-toxic”, the IC50 [9] was 70 µg/mL (≈ 175 µM) and the Activity (Salmonella typhimurium [10]) was “Non-toxic”. The Activity (Salmonella typhimurium [11]) was “Non-toxic”, the Activity (Salmonella typhimurium [12]) was “Non-toxic” and the Activity (Salmonella typhimurium [13]) was “Non-toxic”. For the same compound, the Activity (Salmonella typhimurium [14]) was “Non-toxic”, the Activity (Salmonella typhimurium [15]) was “Non-toxic” and the Activity (Salmonella typhimurium [16]) was “Non-toxic”. The Activity (Salmonella typhimurium [17]) was “Non-toxic”, the IC50 (NCI-H69) was 90 µg/mL (≈ 225 µM) and the Activity (Salmonella typhimurium [18]) was “Non-toxic”. For the same compound, the Activity (Salmonella typhimurium [19]) was “Non-toxic”, the Activity (Salmonella typhimurium [20]) was “Non-toxic” and the Activity (Salmonella typhimurium [21]) was “Non-toxic”.
